Test results from ChEMBL document CHEMBL4673306, “Exploration of nitrogen heterocycle scaffolds for the development of potent human neutrophil elastase inhibitors” (Bioorg Med Chem, 2021).

What was measured:
Neutrophil elastase = molecular target: T1, Neutrophil elastase (Homo sapiens, UniProt P08246); assay: Inhibition of human neutrophil elastase using N-methylsuccinyl-Ala-Ala-Pro-Val-7-amino-4-methylcoumarin as substrate measured for every 30 sec for 10 mins by fluorescence based assay
T1 sequence (P08246 whole entry): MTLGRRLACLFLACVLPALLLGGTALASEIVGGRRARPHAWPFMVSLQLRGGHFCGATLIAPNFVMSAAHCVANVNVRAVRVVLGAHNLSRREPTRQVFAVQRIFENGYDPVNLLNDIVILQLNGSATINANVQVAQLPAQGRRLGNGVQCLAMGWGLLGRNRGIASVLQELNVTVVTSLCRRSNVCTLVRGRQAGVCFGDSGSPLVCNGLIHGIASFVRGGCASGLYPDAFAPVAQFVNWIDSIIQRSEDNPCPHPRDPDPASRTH

[1] = Stability of compound in PBS at pH 7.4 assessed as half life by spectrophotometry; type: physicochemical; settings: buffer
Procedure, shortened: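 Spontaneous hydrolysis measured at 20 °C in 0.05 M phosphate buffer, pH 7.4, with compound at 20 μM. Absorbance was read at each compound's characteristic maximum over time until it stopped falling (A∞). k' was taken from the slope of log(At − A∞) versus time, and t1/2 = 0.693/k'.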

| IC50 (Neutrophil elastase) | SMILES | IC50 (Neutrophil elastase; read-out: IC50) [nM] | t1/2 [1] [h] |
| --- | --- | --- | --- |
| – | CCOC(=O)c1nn(C(=O)c2cccc(C)c2)c2ncccc12 | 2000 | – |
| – | N#Cc1cn(C(=O)C2CC2)c2cnccc12 | 183 | – |
| – | O=C(C1CC1)n1nc([N+](=O)[O-])c2cccnc21 | 21 | 1.56 |
| Not Active | COc1cccc(NC(=O)c2cnc3cc(C)nn3c2C)c1 | – | – |
| Not Active | COc1cccc(CNC(=O)c2cnn3c(C)c(C(C)=O)cnc23)c1 | – | – |
| – | Cc1cccc(C(=O)n2cc(C#N)c3cnccc32)c1 | – | 2.722 |
| – | N#Cc1nn(C(=O)C2CC2)c2ncccc12 | 34 | – |
| – | Cc1cccc(C(=O)n2nc(C(F)(F)F)c3cccnc32)c1 | 420 | – |
| – | Cc1cccc(C(=O)n2nc(C#N)c3cccnc32)c1 | 330 | – |
| – | Cc1cccc(C(=O)n2nc(C(=O)OC(C)C)c3cccnc32)c1 | 980 | – |
| – | N#Cc1nn(C(=O)C2CC2)c2ccncc12 | 79 | 1.32 |
| Not Active | N#Cc1nn(Cc2ccccc2)c2ncccc12 | – | – |
| – | N#Cc1nn(C(=O)C2CCCC2)c2ncccc12 | 140 | – |
| – | Cc1cccc(C(=O)n2nc(C#N)c3cnccc32)c1 | 10 | 0.203 |
| Not Active | COc1cccc(CNC(=O)c2cnc3cc(C(C)(C)C)nn3c2C)c1 | – | – |
| – | CCOC(=O)c1nn(C(=O)C2CC2)c2ccncc12 | 69 | 7.28 |
| – | CCOC(=O)c1nn(C(=O)c2cccc(C)c2)c2ccncc12 | 16 | 2.45 |

| IC50 (Neutrophil elastase) | SMILES | IC50 (Neutrophil elastase; read-out: IC50) [nM] | t1/2 [1] [h] |
| --- | --- | --- | --- |
| – | O=C(C1CC1)n1nc(C(F)(F)F)c2cnccc21 | 87 | 6.435 |
| Not Active | COc1cccc(CNC(=O)c2cnc3c(Cl)c(C(C)(C)C)nn3c2C)c1 | – | – |
| Not Active | COc1cccc(NC(=O)c2cnc3c(Cl)c(C(C)(C)C)nn3c2C)c1 | – | – |
| Not Active | COc1cccc(NC(=O)c2cnn3c(C)c(C(C)=O)cnc23)c1 | – | – |
| – | Nc1nn(C(=O)C2CC2)c2ncccc12 | 9900 | – |
| – | N#Cc1cn(C(=O)C2CC2)c2cccnc12 | 23 | 4.472 |
| – | Cc1ccc(C(=O)n2nc(C#N)c3cccnc32)cc1 | 1500 | – |
| – | O=C(C1CC1)n1ccc2nccnc21 | 7900 | – |
| Not Active | COc1cccc(CNC(=O)c2cnc3cc(C)nn3c2C)c1 | – | – |
| – | Cc1cccc(C(=O)n2cc(C#N)c3ncccc32)c1 | – | 1.28 |
| – | N#Cc1nn(C(=O)C2CCCCC2)c2ncccc12 | 1100 | – |
| – | N#Cc1cn(C(=O)C2CC2)c2nccnc12 | – | 1.677 |
| – | N#Cc1nn(C(=O)c2ccccc2)c2ncccc12 | 160 | – |
| – | Cc1cccc(C(=O)n2nc(C)c3cnccc32)c1 | 760 | – |
| – | O=C(C1CC1)n1nc(C(F)(F)F)c2cccnc21 | 50 | 14.7 |
| Not Active | COc1cccc(NC(=O)c2cnc3cc(C(C)(C)C)nn3c2C)c1 | – | – |
| – | Cc1cccc(C(=O)n2nc(C(F)(F)F)c3cnccc32)c1 | 33 | 1.777 |
